# Data as given in ChEMBL document CHEMBL3232837, “Synthesis and evaluation of new Hsp90 inhibitors based on a 1,4,5-trisubstituted 1,2,3-triazole scaffold” (J Med Chem, 2014).
# Active and inactive are the calls of the source. The calls are words filed in the database; no cut-off is given here.
# Legend:
# [1] = target: Histone deacetylase 3/Nuclear receptor corepressor 2 (HDAC3/NCoR2) (Homo sapiens, UniProt O15379); assay: Inhibition of human HDAC-3/NCOR2 using RHKK(Ac) as substrate by fluorescence assay; assay type: protein-complex assay
# Histone deacetylase 3/Nuclear receptor corepressor 2 (HDAC3/NCoR2), sequence (O15379 whole entry): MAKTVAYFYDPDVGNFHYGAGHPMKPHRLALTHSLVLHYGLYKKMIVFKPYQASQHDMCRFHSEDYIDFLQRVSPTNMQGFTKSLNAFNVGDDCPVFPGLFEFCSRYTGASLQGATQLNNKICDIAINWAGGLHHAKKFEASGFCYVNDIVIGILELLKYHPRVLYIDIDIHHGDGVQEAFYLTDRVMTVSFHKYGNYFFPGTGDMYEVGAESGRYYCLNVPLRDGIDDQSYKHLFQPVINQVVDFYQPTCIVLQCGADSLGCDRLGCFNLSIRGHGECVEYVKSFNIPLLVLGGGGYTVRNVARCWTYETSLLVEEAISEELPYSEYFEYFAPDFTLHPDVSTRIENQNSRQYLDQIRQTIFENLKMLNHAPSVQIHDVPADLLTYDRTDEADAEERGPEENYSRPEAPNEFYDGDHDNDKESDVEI
# Histone deacetylase 3/Nuclear receptor corepressor 2 (HDAC3/NCoR2), sequence (Q9Y618 whole entry, further chain): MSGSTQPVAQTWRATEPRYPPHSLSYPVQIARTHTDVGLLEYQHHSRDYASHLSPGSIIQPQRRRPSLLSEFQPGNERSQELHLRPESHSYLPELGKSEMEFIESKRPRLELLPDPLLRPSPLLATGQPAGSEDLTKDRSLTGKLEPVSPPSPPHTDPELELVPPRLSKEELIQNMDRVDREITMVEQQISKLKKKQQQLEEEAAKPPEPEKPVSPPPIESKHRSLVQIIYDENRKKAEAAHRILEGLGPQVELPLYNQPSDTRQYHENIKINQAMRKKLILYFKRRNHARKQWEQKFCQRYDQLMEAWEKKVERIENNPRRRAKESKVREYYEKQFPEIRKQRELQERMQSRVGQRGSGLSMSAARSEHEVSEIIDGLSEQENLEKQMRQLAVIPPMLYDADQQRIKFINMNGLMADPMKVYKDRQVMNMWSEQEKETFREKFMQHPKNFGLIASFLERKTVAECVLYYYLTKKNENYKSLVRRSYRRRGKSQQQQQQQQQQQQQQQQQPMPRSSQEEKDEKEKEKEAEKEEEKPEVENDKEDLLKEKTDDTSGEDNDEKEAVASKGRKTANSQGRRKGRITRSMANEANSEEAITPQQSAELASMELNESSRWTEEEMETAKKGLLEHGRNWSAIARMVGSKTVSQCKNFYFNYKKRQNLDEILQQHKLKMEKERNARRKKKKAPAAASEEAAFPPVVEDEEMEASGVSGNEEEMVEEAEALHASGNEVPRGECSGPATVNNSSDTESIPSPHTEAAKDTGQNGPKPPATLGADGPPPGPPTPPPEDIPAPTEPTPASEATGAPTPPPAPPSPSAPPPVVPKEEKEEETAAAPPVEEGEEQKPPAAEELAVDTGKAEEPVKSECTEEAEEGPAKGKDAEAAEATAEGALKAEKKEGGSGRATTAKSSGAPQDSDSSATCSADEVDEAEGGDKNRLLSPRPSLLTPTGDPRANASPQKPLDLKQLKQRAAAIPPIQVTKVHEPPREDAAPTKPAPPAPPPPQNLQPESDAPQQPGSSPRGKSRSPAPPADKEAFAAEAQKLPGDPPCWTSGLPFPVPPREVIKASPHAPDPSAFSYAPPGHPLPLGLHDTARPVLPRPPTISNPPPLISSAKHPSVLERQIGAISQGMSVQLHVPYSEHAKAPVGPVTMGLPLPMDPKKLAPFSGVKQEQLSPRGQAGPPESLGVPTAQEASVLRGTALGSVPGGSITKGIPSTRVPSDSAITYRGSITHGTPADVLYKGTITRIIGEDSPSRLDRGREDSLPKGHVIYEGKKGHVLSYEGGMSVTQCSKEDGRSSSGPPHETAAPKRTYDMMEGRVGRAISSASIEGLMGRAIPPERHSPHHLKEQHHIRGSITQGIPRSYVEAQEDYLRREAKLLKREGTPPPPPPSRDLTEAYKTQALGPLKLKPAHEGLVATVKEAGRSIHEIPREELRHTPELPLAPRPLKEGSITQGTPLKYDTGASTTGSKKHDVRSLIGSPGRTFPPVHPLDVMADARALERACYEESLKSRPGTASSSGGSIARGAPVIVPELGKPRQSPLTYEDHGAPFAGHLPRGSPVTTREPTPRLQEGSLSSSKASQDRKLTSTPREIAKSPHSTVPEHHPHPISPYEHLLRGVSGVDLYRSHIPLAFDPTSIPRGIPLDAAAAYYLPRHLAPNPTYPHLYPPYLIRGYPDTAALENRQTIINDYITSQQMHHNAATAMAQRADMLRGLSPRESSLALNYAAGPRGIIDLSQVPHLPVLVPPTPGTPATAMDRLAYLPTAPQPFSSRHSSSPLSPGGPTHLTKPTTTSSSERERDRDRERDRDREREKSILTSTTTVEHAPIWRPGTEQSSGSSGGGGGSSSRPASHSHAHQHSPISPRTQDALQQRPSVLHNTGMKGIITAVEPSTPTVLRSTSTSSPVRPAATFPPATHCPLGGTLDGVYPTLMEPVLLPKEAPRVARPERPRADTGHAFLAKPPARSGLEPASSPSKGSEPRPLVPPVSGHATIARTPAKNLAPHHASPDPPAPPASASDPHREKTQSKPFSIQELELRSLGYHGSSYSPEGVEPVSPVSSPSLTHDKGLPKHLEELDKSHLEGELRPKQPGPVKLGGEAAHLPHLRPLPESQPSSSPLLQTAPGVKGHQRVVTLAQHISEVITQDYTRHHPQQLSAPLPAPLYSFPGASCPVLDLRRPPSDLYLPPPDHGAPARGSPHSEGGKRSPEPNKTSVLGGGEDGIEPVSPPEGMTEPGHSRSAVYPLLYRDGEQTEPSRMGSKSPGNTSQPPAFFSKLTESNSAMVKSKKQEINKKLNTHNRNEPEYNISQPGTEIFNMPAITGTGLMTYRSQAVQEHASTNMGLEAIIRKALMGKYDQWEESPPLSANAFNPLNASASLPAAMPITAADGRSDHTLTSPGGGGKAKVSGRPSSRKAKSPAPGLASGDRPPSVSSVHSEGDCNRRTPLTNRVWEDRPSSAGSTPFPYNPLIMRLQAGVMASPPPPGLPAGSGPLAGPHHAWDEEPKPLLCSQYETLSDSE
# [2] = target: Histone deacetylase 5 (Homo sapiens, UniProt Q9UQL6); assay: Inhibition of human HDAC-5 using RHKK(Ac) as substrate by fluorescence assay
# Histone deacetylase 5, sequence (Q9UQL6 whole entry): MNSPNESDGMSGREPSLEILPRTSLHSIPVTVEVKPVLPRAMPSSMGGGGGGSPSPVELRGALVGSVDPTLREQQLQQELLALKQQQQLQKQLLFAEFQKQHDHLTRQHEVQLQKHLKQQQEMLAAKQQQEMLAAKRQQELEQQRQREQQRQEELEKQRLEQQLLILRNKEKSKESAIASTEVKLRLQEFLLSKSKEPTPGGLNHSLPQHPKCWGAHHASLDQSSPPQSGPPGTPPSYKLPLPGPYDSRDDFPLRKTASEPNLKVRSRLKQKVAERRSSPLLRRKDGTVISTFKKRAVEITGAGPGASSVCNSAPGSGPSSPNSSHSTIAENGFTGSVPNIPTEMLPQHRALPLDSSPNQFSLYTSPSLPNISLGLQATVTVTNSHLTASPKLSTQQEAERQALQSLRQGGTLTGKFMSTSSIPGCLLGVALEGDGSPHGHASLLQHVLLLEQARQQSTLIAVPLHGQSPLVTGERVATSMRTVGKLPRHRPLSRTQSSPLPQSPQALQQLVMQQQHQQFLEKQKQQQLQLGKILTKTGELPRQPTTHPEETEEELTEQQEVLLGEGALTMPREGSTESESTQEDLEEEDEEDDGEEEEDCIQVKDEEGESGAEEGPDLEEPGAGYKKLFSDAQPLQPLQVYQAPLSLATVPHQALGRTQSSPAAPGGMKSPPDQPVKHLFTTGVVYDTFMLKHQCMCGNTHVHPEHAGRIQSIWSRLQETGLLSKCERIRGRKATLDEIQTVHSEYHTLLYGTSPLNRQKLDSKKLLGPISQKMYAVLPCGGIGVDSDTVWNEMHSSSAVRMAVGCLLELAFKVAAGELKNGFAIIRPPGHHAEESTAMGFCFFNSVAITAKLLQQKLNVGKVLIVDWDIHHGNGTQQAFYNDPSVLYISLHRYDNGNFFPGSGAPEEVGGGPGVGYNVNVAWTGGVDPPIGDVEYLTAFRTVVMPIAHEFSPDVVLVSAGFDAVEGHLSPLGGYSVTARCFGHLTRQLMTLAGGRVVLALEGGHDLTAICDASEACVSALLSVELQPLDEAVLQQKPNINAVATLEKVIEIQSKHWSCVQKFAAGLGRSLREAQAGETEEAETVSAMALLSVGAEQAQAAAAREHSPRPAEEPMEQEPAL
# [3] = system: NCI-H460; assay: Cytotoxicity against human NCI-H460 cells assessed as growth inhibition after 72 hrs by SRB assay; assay type: functional, cell-based; settings: NCI-H460, 72 h
# Procedure, shortened: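 NCI-H460 cells grown in RPMI-1640 with 10% heat-inactivated FBS, seeded at about 10% confluence and allowed 24 h recovery. Exposed to graded drug concentrations or solvent for 72 h. Surviving fraction measured by sulforhodamine B. IC50 is the concentration giving a 50% drop in cell number vs vehicle, from dose-response curve fitting; mean of n=4 with SD.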
# [4] = target: T1, Histone deacetylase 11 (Homo sapiens, UniProt Q96DB2); assay: Inhibition of human HDAC-11 using RHKK(Ac) as substrate by fluorescence assay
# T1 sequence (Q96DB2 whole entry): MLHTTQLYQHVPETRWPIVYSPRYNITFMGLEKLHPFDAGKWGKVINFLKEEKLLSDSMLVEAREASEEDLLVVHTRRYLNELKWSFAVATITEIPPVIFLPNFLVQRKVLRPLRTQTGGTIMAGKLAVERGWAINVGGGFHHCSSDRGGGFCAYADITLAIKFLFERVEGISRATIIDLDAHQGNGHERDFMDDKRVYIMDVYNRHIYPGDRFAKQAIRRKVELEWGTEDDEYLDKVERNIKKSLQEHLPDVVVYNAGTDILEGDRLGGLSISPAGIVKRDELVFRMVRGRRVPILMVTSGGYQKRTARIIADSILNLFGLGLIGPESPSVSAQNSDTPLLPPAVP
# [5] = target: Heat shock protein HSP 90-alpha (Homo sapiens, UniProt P07900); assay: Displacement of GM-FITC from full-length recombinant human Hsp90-alpha after 4 hrs by fluorescence polarization assay
# [6] = target: Histone deacetylase 1 (Homo sapiens, UniProt Q13547); assay: Inhibition of human HDAC-1 using RHKK(Ac) as substrate by fluorescence assay
# Histone deacetylase 1, sequence (Q13547 whole entry): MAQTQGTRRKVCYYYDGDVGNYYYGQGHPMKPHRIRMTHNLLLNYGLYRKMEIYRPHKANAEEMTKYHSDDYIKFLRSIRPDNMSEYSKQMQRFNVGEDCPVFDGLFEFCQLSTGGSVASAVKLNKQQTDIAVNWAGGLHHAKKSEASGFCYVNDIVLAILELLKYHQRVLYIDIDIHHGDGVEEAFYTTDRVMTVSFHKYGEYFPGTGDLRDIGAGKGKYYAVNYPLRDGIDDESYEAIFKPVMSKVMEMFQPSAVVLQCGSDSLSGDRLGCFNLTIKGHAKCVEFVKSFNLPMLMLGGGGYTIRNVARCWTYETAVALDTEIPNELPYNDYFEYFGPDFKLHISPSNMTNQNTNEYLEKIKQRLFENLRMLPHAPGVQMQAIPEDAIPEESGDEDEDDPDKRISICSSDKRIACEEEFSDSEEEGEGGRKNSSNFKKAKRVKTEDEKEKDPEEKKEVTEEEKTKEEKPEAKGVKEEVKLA
# [7] = target: Histone deacetylase 4 (Homo sapiens, UniProt P56524); assay: Inhibition of human HDAC-4 using RHKK(Ac) as substrate by fluorescence assay
# [8] = target: T2, Histone deacetylase 8 (Homo sapiens, UniProt Q9BY41); assay: Inhibition of human HDAC-8 using RHKK(Ac) as substrate by fluorescence assay
# T2 sequence (Q9BY41 whole entry): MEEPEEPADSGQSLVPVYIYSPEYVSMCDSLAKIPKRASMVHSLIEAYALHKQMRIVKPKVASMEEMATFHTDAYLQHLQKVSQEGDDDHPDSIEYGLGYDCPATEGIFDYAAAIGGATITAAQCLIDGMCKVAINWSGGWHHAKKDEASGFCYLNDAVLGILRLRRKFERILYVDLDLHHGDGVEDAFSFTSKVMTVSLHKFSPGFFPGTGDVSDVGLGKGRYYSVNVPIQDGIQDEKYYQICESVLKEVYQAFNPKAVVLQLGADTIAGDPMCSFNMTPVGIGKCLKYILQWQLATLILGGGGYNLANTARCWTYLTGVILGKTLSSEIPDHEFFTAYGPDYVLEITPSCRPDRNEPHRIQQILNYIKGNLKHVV
# [9] = target: T3, Protein deacetylase HDAC6 (Homo sapiens, UniProt Q9UBN7); assay: Inhibition of human HDAC-6 using RHKK(Ac) as substrate by fluorescence assay
# T3 sequence (Q9UBN7 whole entry): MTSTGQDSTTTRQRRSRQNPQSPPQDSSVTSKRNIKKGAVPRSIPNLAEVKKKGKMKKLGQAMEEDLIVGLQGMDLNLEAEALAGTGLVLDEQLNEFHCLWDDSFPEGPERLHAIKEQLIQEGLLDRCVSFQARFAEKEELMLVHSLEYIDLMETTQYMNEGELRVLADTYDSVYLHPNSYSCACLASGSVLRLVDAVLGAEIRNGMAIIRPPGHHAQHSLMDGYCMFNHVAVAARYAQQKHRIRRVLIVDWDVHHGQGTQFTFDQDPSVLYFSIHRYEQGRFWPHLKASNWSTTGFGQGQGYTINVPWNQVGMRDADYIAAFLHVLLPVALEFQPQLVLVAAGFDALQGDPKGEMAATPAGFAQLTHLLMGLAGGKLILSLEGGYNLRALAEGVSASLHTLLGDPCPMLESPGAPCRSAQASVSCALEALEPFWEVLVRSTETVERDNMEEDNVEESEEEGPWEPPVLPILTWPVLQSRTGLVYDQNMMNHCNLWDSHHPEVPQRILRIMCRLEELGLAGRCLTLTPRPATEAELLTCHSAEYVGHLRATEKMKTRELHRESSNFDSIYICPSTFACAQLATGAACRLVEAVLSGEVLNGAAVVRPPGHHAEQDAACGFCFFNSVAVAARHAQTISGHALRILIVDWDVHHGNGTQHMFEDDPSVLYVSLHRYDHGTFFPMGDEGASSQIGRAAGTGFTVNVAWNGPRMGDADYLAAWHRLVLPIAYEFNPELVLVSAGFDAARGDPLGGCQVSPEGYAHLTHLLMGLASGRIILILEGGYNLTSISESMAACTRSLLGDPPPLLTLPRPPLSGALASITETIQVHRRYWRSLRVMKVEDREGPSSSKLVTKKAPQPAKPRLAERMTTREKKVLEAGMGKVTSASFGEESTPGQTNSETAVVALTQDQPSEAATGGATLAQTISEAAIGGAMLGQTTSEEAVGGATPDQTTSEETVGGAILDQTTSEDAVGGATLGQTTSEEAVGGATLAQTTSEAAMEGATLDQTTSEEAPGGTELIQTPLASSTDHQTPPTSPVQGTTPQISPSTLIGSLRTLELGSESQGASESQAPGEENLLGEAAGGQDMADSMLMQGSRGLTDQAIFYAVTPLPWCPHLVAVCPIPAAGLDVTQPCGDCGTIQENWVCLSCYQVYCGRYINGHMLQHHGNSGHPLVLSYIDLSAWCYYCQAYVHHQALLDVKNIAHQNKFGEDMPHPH
# [10] = target: T4, Polyamine deacetylase HDAC10 (Homo sapiens, UniProt Q969S8); assay: Inhibition of human HDAC-10 using RHKK(Ac) as substrate by fluorescence assay
# T4 sequence (Q969S8 whole entry): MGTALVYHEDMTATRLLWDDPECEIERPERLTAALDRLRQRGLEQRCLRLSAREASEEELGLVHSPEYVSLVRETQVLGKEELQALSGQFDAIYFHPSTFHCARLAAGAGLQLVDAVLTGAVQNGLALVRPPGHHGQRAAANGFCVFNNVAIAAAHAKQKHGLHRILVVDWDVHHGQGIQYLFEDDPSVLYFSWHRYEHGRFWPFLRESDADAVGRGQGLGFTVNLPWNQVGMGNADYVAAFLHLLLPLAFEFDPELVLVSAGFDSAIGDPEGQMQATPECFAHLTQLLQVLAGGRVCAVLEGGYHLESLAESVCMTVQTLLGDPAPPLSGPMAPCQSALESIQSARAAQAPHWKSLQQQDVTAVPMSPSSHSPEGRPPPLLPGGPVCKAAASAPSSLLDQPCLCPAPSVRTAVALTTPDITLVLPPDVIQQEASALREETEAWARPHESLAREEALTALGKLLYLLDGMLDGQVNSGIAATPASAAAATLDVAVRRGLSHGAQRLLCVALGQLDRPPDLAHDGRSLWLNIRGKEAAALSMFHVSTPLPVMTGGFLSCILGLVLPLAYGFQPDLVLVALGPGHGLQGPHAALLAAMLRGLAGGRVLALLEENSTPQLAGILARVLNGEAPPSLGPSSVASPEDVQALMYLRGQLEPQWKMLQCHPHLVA
# [11] = target: Histone deacetylase 2 (Homo sapiens, UniProt Q92769); assay: Inhibition of human HDAC-2 using RHKK(Ac) as substrate by fluorescence assay
# Histone deacetylase 2, sequence (Q92769 whole entry): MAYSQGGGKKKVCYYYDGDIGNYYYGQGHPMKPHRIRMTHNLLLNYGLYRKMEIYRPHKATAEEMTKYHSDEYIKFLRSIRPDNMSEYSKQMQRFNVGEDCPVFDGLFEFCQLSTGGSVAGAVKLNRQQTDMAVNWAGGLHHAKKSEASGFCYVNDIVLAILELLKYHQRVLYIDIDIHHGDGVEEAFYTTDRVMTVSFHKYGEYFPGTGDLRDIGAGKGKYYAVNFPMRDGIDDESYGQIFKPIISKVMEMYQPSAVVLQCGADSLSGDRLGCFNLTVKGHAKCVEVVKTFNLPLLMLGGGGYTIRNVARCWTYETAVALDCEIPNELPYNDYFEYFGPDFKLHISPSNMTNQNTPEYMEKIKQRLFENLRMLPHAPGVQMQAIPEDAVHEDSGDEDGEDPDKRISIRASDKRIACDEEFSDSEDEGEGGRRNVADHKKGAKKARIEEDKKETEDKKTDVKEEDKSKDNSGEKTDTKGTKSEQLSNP
# [12] = Metabolic stability in human plasma assessed as compound remaining at 5 uM measured at 120 mins by LC/MS analysis; assay type: ADME, cell-free
# Procedure, shortened: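 Compound added to human plasma at 5 µM final and incubated at 37 °C for up to 120 min. Samples quenched in two volumes of chilled acetonitrile and centrifuged at 4 °C. Remaining compound quantified by LC/MS.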
# [13] = system: Mus musculus; assay: (§1) In vivo inhibition of HSP90 in human A431 cells overexpressing EGFR xenografted in CD-1 nude mouse assessed as induction of HSP70 protein expression at 50 mg/kg, ip administered as q5d/week for 2 weeks starting 3 days after tumor injection measured at 2 hrs post last dose by Western blot analysis; assay type: functional, organism-based; parameters: dose 50 mg/kg; settings: A-431
# [14] = Toxicity in ip dosed CD-1 nude mouse xenografted with human A431 cells overexpressing EGFR administered as q5d/week for 2 weeks starting 3 days after tumor injection measured on day 5 post last dose; assay type: organism-based, A-431; settings: in vivo
# Procedure, shortened: (§2)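 Female athymic nude mice, 5–6 weeks old, implanted s.c. in the right flank with 5 × 10^6 exponentially growing tumour cells and given i.p. doses (mg/10 mL/kg) over 2 weeks starting 3 days after implantation. Toxicity endpoints were maximum body weight loss, BWL% = 100 − [(mean BW day x / mean BW day 1) × 100], and deaths occurring before the first control death.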
# [15] = system: Mus musculus; assay: as §1, with “downregulation” for “induction”, “CDK4” for “HSP70”; assay type: functional, organism-based; parameters: dose 50 mg/kg; settings: A-431
# [16] = system: Mus musculus; assay: (§3) In vivo inhibition of HSP90 in human GTL16 cells overexpressing c-Met xenografted in CD-1 nude mouse assessed as downregulation of c-Met protein expression at 50 mg/kg, ip administered as q5d/week for 2 weeks starting 3 days after tumor injection measured at 6 hrs post last dose by Western blot analysis; assay type: functional, organism-based; parameters: dose 50 mg/kg
# [17] = system: Mus musculus; assay: as §3, with “of AKT” for “of c-Met”; assay type: functional, organism-based; parameters: dose 50 mg/kg
# [18] = system: Mus musculus; assay: In vivo inhibition of HSP90 in human GTL16 cells overexpressing c-Met xenografted in CD-1 nude mouse assessed as induction of HSP70 protein expression at 50 mg/kg, ip administered as q5d/week for 2 weeks starting 3 days after tumor injection measured at 6 hrs post last dose by Western blot analysis; assay type: functional, organism-based; parameters: dose 50 mg/kg
# [19] = system: Mus musculus; assay: (§4) In vivo inhibition of HSP90 in human A431 cells overexpressing EGFR xenografted in CD-1 nude mouse assessed as downregulation of AKT protein expression at 50 mg/kg, ip administered as q5d/week for 2 weeks starting 3 days after tumor injection measured at 2 hrs post last dose by Western blot analysis; assay type: functional, organism-based; parameters: dose 50 mg/kg; settings: A-431
# [20] = system: A-431; assay: Antitumor activity against human A431 cells overexpressing EGFR xenografted in CD-1 nude mouse assessed as tumor growth inhibition at 50 mg/kg, ip administered as q5d/week for 2 weeks starting 3 days after tumor injection measured on day 5 post last dose relative to vehicle-treated control; assay type: functional, organism-based; parameters: dose 50 mg/kg
# Procedure, shortened: (§5)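 Female athymic nude mice, 5-6 weeks old; 5 × 10^6 exponentially growing tumor cells inoculated s.c. in right flank. Treatment i.p. from day 3 after tumor injection. Tumor volume measured biweekly as d²·D/2. TVI% = 100 − (mean TV treated/mean TV control × 100), evaluated 5 days after last treatment; Mann-Whitney test vs vehicle group.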
# [21] = system: GTL 16; assay: Antitumor activity against human GTL16 cells overexpressing c-Met xenografted in CD-1 nude mouse assessed as tumor growth inhibition at 50 mg/kg, ip administered as q5d/week for 2 weeks starting 3 days after tumor injection measured on day 5 post last dose relative to vehicle-treated control; assay type: functional, organism-based; parameters: dose 50 mg/kg; procedure, shortened: as §5
# [22] = Toxicity in ip dosed CD-1 nude mouse xenografted with GTL16 cells overexpressing c-Met administered as q5d/week for 2 weeks starting 3 days after tumor injection measured on day 5 post last dose; assay type: organism-based; settings: in vivo; procedure, shortened: as §2
# [23] = system: NCI-H460; assay: Cell cycle arrest in human NCI-H460 cells assessed as accumulation at G2/M phase at 2 times IC50 after 24 to 72 hrs by propidium iodide staining-based FACS flow cytometric analysis; assay type: functional
# [24] = system: Mus musculus; assay: as §3, with “of CDK4” for “of c-Met”; assay type: functional, organism-based; parameters: dose 50 mg/kg
# [25] = system: Mus musculus; assay: as §4, with “EGFR” for “AKT”; assay type: functional, organism-based; parameters: dose 50 mg/kg; settings: A-431
# [26] = system: NCI-H460; assay: Induction of apoptosis in human NCI-H460 cells assessed as cell with hypodiploid DNA content at 2 times IC50 after 24 to 72 hrs by propidium iodide staining-based FACS flow cytometric analysis; assay type: functional
smiles,measurement,setting,value
CC(C)c1cc(-n2nnc(C(=O)NCCCCCCC(=O)NO)c2-c2ccc(CN3CCOCC3)cc2)c(O)cc1O,IC50,[1],2790 nM
same,IC50,[2],1910 nM
same,IC50,[3],> 1000 nM
same,IC50,[4],1770 nM
same,IC50,[5],31 nM
same,IC50,[6],3100 nM
same,IC50,[7],71500 nM
same,IC50,[8],717 nM
same,IC50,[9],12 nM
same,IC50,[10],3220 nM
same,IC50,[11],5610 nM
CCNC(=O)c1noc(-c2cc(C(C)C)c(O)cc2O)c1-c1ccc(CN2CCOCC2)cc1 [LUMINESPIB],"remaining at 2 h, 5 µM",[12],56%
same,inhibition,[13],Active
same,MTD at 2 weeks,[14],50 mg/kg
same,inhibition,[15],Active
same,inhibition,[16],Active
same,inhibition,[17],Active
same,inhibition,[18],Active
same,inhibition,[19],Active
same,TGI,[20],Active
same,TGI,[21],Active
same,MTD at 2 weeks,[22],50 mg/kg
same,Activity,[23],Active
same,inhibition,[24],Active
same,inhibition,[25],Active
same,Activity,[26],Active
